These results are taken from ChEMBL document CHEMBL1155231, “Fluoro-pegylated chalcones as positron emission tomography probes for in vivo imaging of beta-amyloid plaques in Alzheimer's disease” (J Med Chem, 2009).

As usually defined, the Ki is the equilibrium dissociation constant of an inhibitor or competing ligand from its target. Higher therefore signals lower affinity.

Activity calls are given as the source filed them. The rule behind the calls is not given here.

A short description of data set [1]: Displacement of [125I]DMIC from amyloid beta (1 to 42) peptide. In short, it runs like this: (§1)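 Aβ(1-42) aggregated at 0.25 mg/mL in 10 mM sodium phosphate, 1 mM EDTA, pH 7.4, 37 °C for 42 h with gentle constant shaking. Competition against [125I]DMIC. Bound and free separated by GF/B filtration, filter radioactivity read by γ counter. IC50 from displacement curves of three independent experiments, Ki by Cheng-Prusoff.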
In general terms: Loss of bound radioactivity is the signal in a displacement assay; it reports binding, not function.

Data set [2] deals with Amyloid-beta precursor protein (Homo sapiens) (UniProt P05067). Description: Binding affinity to beta amyloid plaques in human Alzheimer's disease patient brain at 54 uCi/200 uL by autoradiography. Conditions: tested as the 18F-labelled form.
Data set [3] relates to Amyloid-beta precursor protein (Homo sapiens), P05067 [K670N,M671L]. Put plainly: Binding affinity to human recombinant APP695 K670N and M671L Swedish double mutant plaques expressed in Tg2576 mouse brain at 100 uM after 10 mins by amyloid beta-protein immunohistostaining. In short, it runs like this: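 Female Tg2576 and age-matched wild-type mice, 20 months old; brains frozen on dry ice, cut into 10 μm serial sections. Slides incubated 10 min with 100 μM compound in 50% EtOH, washed twice 3 min in 50% EtOH, fluorescence read with excitation 450-490 nm and 520 nm long-pass. Adjacent sections immunostained for Aβ with DAB.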

Data set [4] can be described thus: Binding affinity to amyloid beta (1 to 42) peptide. The method in brief:
as §1

In data set [5] the test system is Brain. Description: Biodistribution in normal ddY mouse brain at 3.7 MBq, iv after 10 mins. Conditions: in vivo. Type of data set: ADME, organism-based. The method in brief: (§2)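 Tracer (3.7 MBq) in 100 μL saline with 10% EtOH and 1 mg/mL ascorbic acid, injected into tail vein of 5-week-old ddY mice (22-25 g). Groups of five killed at each time; organs removed, weighed, radioactivity γ-counted and expressed as % injected dose per gram, mean ± SD of 4-5 mice.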

In data set [6] the test system is Blood. Description: Biodistribution in normal ddY mouse blood at 3.7 MBq, iv after 2 mins. The format is ADME, organism-based. The conditions noted are these: in vivo. The method in brief:
as §2

The test system of data set [7] is Blood. Put plainly: Biodistribution in normal ddY mouse blood at 3.7 MBq, iv after 10 mins. Type of data set: ADME, organism-based. The conditions noted are these: in vivo. The method in brief: as §2
Data set [8] concerns Brain. Put plainly: Biodistribution in normal ddY mouse brain at 3.7 MBq, iv after 2 mins. Type of data set: ADME, organism-based. The conditions noted are these: in vivo. The method in brief:
as §2

For data set [9], the system named is Blood. Put plainly: Biodistribution in normal ddY mouse blood at 3.7 MBq, iv after 60 mins. The conditions noted are these: in vivo, 1 h. The format is ADME, organism-based. In short, it runs like this:
as §2

Data set [10] deals with Brain. Description: Biodistribution in normal ddY mouse brain at 3.7 MBq, iv after 60 mins. Type of data set: ADME, organism-based. The conditions noted are these: in vivo, 1 h. In short, it runs like this: as §2
Data set [11] deals with Brain. Put plainly: Biodistribution in normal ddY mouse brain at 3.7 MBq, iv after 30 mins. The conditions noted are these: in vivo, 0.5 h. Type of data set: ADME, organism-based. In short, it runs like this:
as §2

Data set [12] concerns Blood. Put plainly: Biodistribution in normal ddY mouse blood at 3.7 MBq, iv after 30 mins. The format is ADME, organism-based. Conditions: in vivo, 0.5 h. The method in brief: as §2
Data set [13] relates to Bone. Description: Biodistribution in normal ddY mouse bone at 3.7 MBq, iv after 2 mins. The conditions noted are these: in vivo. The format is ADME, organism-based, Bone element. In short, it runs like this: as §2
Data set [14] concerns Bone. Put plainly: Biodistribution in normal ddY mouse bone at 3.7 MBq, iv after 30 mins. Type of data set: ADME, organism-based, Bone element. Conditions: in vivo, 0.5 h. The method in brief: as §2
For data set [15], the system named is Bone. Put plainly: Biodistribution in normal ddY mouse bone at 3.7 MBq, iv after 10 mins. The conditions noted are these: in vivo. Type of data set: ADME, organism-based, Bone element. In short, it runs like this: as §2
For data set [16], the system named is Bone. Put plainly: Biodistribution in normal ddY mouse bone at 3.7 MBq, iv after 60 mins. The format is ADME, organism-based, Bone element. Conditions: in vivo, 1 h. In short, it runs like this: as §2

As for `Nc1ccc(/C=C/C(=O)c2ccc(OCCOCCF)cc2)cc1`, in data set [1], the affinity corresponds to a Ki of 1050 nM.
The same measure, in the same setting: in the case of `Nc1ccc(/C=C/C(=O)c2ccc(F)cc2)cc1` it was 663 nM.
Take `CN(C)c1ccc(-c2cn3cc(I)ccc3n2)cc1`: the Ki in data set [1] stood at 28 nM.
Compound `CN(C)c1ccc(/C=C/C(=O)c2ccc(OCCOCCF)cc2)cc1` yielded a Ki in data set [1] of 20 nM.
Same read-out and setting: in the case of `CNc1ccc(/C=C/C(=O)c2ccc(OCCOCCF)cc2)cc1` it was 216 nM; in that of `CNc1ccc(/C=C/C(=O)c2ccc(OCCF)cc2)cc1`, 197 nM.
Consider `CN(C)c1ccc(/C=C/C(=O)c2ccc(OCCOCCOCCF)cc2)cc1`, for which, in [1], the Ki was determined as 38.9 nM. In addition, the outcome in data set [2] and in [3] was Active.
`CN(C)c1ccc(/C=C/C(=O)c2ccc(I)cc2)cc1` had a Ki in [1] of 13.1 nM.
As to `CN(C)c1ccc(/C=C/C(=O)c2ccc(F)cc2)cc1`, the Ki in [1] is 49.8 nM.
Compound `CNc1ccc(/C=C/c2ccc(OCCOCCOCC[18F])cc2)cc1` [FLORBETABEN F18] returned a Ki in data set [4] of 6.7 nM.
The compound `Nc1ccc(/C=C/C(=O)c2ccc(OCCF)cc2)cc1` came in with an inhibitory constant (Ki) in [1] of 679 nM.
`CN([11CH3])c1ccc(/C=C/C(=O)c2ccc(F)cc2)cc1`: the Drug uptake in the data set on Brain [5] came to 1.53 % ID/g; in the data set on Blood [6], 2.61 % ID/g; with Blood [7], 1.6 % ID/g; in the data set with Brain [8], 3.68 % ID/g; in the data set with Blood [9], 1.4 % ID/g; in the data set on Brain [10] it was 1.04 % ID/g. Moreover, the Drug uptake in the data set on Brain [11] is 1.04 % ID/g; in the data set on Blood [12] it was 0.39 % ID/g.
In the case of `CN(C)c1ccc(/C=C/C(=O)c2ccc(OCCOCCOCC[18F])cc2)cc1`, the Drug uptake in the data set with Bone [13] was found to be 1.8 % ID/g; in the data set with Bone [14], 2.98 % ID/g; in the data set on Bone [15], 1.76 % ID/g; with Brain [5], 1.52 % ID/g; in the data set with Blood [6] it was 2.09 % ID/g; in the data set on Blood [7], 1.94 % ID/g. Also, the Drug uptake in the data set on Bone [16] worked out at 3.58 % ID/g; in the data set on Brain [8], 3.48 % ID/g; in the data set on Blood [9], 1.87 % ID/g; in the data set on Brain [10], 1.07 % ID/g; in the data set with Brain [11], 1.08 % ID/g; with Blood [12], 2.35 % ID/g.
As for `CN([11CH3])c1ccc(/C=C/C(=O)c2ccc(OCCOCCF)cc2)cc1`, the Drug uptake in the data set with Brain [5] turned out to be 2.23 % ID/g; in the data set with Blood [6], 3.48 % ID/g; with Blood [7], 2.28 % ID/g; in the data set with Brain [8] it was 4.73 % ID/g; with Blood [9], 1.44 % ID/g; in the data set on Brain [10], 1 % ID/g. Further, the Drug uptake with Brain [11] stood at 1.14 % ID/g; with Blood [12], 2.54 % ID/g.
Turning to `CN([11CH3])c1ccc(/C=C/C(=O)c2ccc(OCCOCCOCCF)cc2)cc1`, the Drug uptake in the data set on Brain [5] was determined as 1.38 % ID/g; in the data set on Blood [6], 2.44 % ID/g; with Blood [7], 1.52 % ID/g; in the data set on Brain [8], 4.31 % ID/g; in the data set with Blood [9], 0.68 % ID/g; in the data set on Brain [10], 0.35 % ID/g. For the same compound, the Drug uptake is listed as 0.64 % ID/g with Brain [11] and 1.01 % ID/g with Blood [12].
As to `CN([11CH3])c1ccc(/C=C/C(=O)c2ccc(OCCF)cc2)cc1`, the Drug uptake was 3.24 % ID/g in the data set with Brain [5]; 3.65 % ID/g in the data set with Blood [6]; 2.73 % ID/g in the data set on Blood [7]; 6.01 % ID/g in the data set with Brain [8]; 2.22 % ID/g in the data set with Blood [9]; 2.26 % ID/g with Brain [10]. Besides, the Drug uptake was found to be 2.57 % ID/g with Brain [11] and 2.12 % ID/g with Blood [12].
As for `CNc1ccc(/C=C/C(=O)c2ccc(F)cc2)cc1`, the Ki in [1] amounted to 234 nM.
Regarding `Nc1ccc(/C=C/C(=O)c2ccc(OCCOCCOCCF)cc2)cc1`, the Ki in data set [1] worked out at 790 nM.
Take `CNc1ccc(/C=C/C(=O)c2ccc(OCCOCCOCCF)cc2)cc1`: in data set [1], the Ki was found to be 471 nM.
Turning to `CN(C)c1ccc(/C=C/C(=O)c2ccc(OCCF)cc2)cc1`, the affinity in data set [1] corresponds to a Ki of 45.7 nM.
